Source: ChEMBL document CHEMBL5154773, “Development of Sulfamoylated 4-(1-Phenyl-1H-1,2,3-triazol-4-yl)phenol Derivatives as Potent Steroid Sulfatase Inhibitors for Efficient Treatment of Breast Cancer” (J Med Chem, 2022)
Calls of active or inactive are those of the source. No cut-off for these calls is given here.

Columns and labels:
[1] = Toxicity in BALB/c mouse allografted with mouse 67NR cells assessed as effect on erythrocyte count at 50 mg/kg, po for 5 days a week; type: organism-based; details: in vivo, 168 h, time 1 weeks
Mus musculus = experiment: In vivo inhibition of STS in BALB/c mouse allografted with mouse 67NR cells assessed as reduction in estradiol level in plasma at 50 mg/kg, po administered 5 days a week by ELISA; type: functional, organism-based; details: time 1.0 weeks
[2] = Toxicity in BALB/c mouse assessed as toxic effects at 10 to 50 mg/kg, po for 5 days a week for 2 weeks; type: organism-based; details: in vivo, 336 h, dose 10-50 mg/kg
Method in brief: (§1)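 Female BALB/c mice, three per dose, received oral doses of 10 mg/kg/day, 5 days a week for 2 weeks. Later mice received 20 or 50 mg/kg. Body weight and general health, including feces, were followed. After cervical dislocation, liver, kidney and spleen were weighed, and liver, kidneys, intestines and spleen were assessed macroscopically.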

[3] = Toxicity in BALB/c mouse assessed as body weight loss at 10 to 50 mg/kg, po for 5 days a week for 2 weeks; type: organism-based; details: in vivo, 336 h, dose 10-50 mg/kg; method in brief: as §1
[4] = Toxicity in BALB/c mouse assessed as change in feces consistency at 50 mg/kg, po for 5 days a week for 2 weeks; type: organism-based; details: in vivo, 336 h; method in brief: as §1
[5] = Toxicity in BALB/c mouse assessed as macroscopic changes in liver at 10 to 50 mg/kg, po for 5 days a week for 2 weeks; type: organism-based; details: in vivo, 336 h, dose 10-50 mg/kg; method in brief: as §1
[6] = Toxicity in BALB/c mouse assessed as macroscopic changes in kidneys at 10 to 50 mg/kg, po for 5 days a week for 2 weeks; type: organism-based; details: in vivo, 336 h, dose 10-50 mg/kg; method in brief: as §1
[7] = Toxicity in BALB/c mouse assessed as macroscopic changes in intestines at 10 to 50 mg/kg, po for 5 days a week for 2 weeks; type: organism-based; details: in vivo, 336 h, dose 10-50 mg/kg; method in brief: as §1
[8] = Toxicity in BALB/c mouse assessed as macroscopic changes in spleen at 10 to 50 mg/kg, po for 5 days a week for 2 weeks; type: organism-based; details: in vivo, 336 h, dose 10-50 mg/kg; method in brief: as §1
[9] = Toxicity in BALB/c mouse assessed as weight change of liver at 10 to 50 mg/kg, po for 5 days a week for 2 weeks; type: organism-based; details: in vivo, 336 h, dose 10-50 mg/kg; method in brief: as §1
[10] = Toxicity in BALB/c mouse assessed as weight change of kidney at 10 to 50 mg/kg, po for 5 days a week for 2 weeks; type: organism-based; details: in vivo, 336 h, dose 10-50 mg/kg; method in brief: as §1
[11] = Toxicity in BALB/c mouse assessed as weight change of spleen at 10 to 50 mg/kg, po for 5 days a week for 2 weeks; type: organism-based; details: in vivo, 336 h, dose 10-50 mg/kg; method in brief: as §1
[12] = Toxicity in BALB/c mouse assessed as maximum tolerated dose administered orally for 5 days a week; details: in vivo, route po, time 1 weeks
Method in brief: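 Female Balb/c mice, three per dose, were dosed per os, starting at 10 mg/kg/day and then at 20 and 50 mg/kg, 5 days a week for 2 weeks. Body weight and general health were followed. At autopsy, liver, kidney and spleen were weighed and examined macroscopically.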

[13] = Toxicity in BALB/c mouse allografted with mouse 67NR cells assessed as body weight loss at 50 mg/kg, po for 5 days a week and measured 3 times a week relative to control; type: organism-based; details: in vivo, 168 h, time 1 weeks
[14] = Toxicity in BALB/c mouse allografted with mouse 67NR cells assessed as enlarged liver at 50 mg/kg, po for 5 days a week; type: organism-based; details: in vivo, 168 h, time 1 weeks
[15] = Toxicity in BALB/c mouse allografted with mouse 67NR cells assessed as increase in alanine aminotransferase levels in plasma at 50 mg/kg, po for 5 days a week; type: organism-based; details: in vivo, 168 h, time 1 weeks
[16] = Toxicity in BALB/c mouse allografted with mouse 67NR cells assessed as increase in aspartate aminotransferase levels in plasma at 50 mg/kg, po for 5 days a week; type: organism-based; details: in vivo, 168 h, time 1 weeks
[17] = Toxicity in BALB/c mouse allografted with mouse 67NR cells assessed as decrease in spleen weight at 50 mg/kg, po for 5 days a week; type: organism-based; details: in vivo, 168 h, time 1 weeks
[18] = Toxicity in BALB/c mouse allografted with mouse 67NR cells assessed as decrease in lymphocyte count at 50 mg/kg, po for 5 days a week; type: organism-based; details: in vivo, 168 h, time 1 weeks
[19] = Toxicity in BALB/c mouse allografted with mouse 67NR cells assessed as increase in monocyte count at 50 mg/kg, po for 5 days a week; type: organism-based; details: in vivo, 168 h, time 1 weeks
[20] = Toxicity in BALB/c mouse allografted with mouse 67NR cells assessed as increase in granulocyte count at 50 mg/kg, po for 5 days a week; type: organism-based; details: in vivo, 168 h, time 1 weeks
[21] = Toxicity in BALB/c mouse allografted with mouse 67NR cells assessed as effect on hemoglobin levels at 50 mg/kg, po for 5 days a week; type: organism-based; details: in vivo, 168 h, time 1 weeks
[22] = Toxicity in BALB/c mouse allografted with mouse 67NR cells assessed as effect on hematocrit levels at 50 mg/kg, po for 5 days a week; type: organism-based; details: in vivo, 168 h, time 1 weeks
[23] = Toxicity in BALB/c mouse allografted with mouse 67NR cells assessed as increase in blood urea levels at 50 mg/kg, po for 5 days a week; type: organism-based; details: in vivo, 168 h, time 1 weeks
[24] = In vivo inhibition of STS in BALB/c mouse allografted with mouse 67NR cells assessed as residual enzyme activity in tumor lysates using [3H]E1S as substrate at 50 mg/kg, po for 5 days a week followed by incubation of tumor lysates with [3H]E1S for 3 hrs by radioisotope enzymatic assay (reference value: 100%); type: functional, Neoplasm; details: time 1 weeks
[25] = In vivo inhibition of STS in BALB/c mouse allografted with mouse 67NR cells assessed as residual enzyme activity in liver lysates using [3H]E1S as substrate at 50 mg/kg, po for 5 days a week followed by incubation of […] with [3H]E1S for 3 hrs by radioisotope enzymatic assay (reference value: 100%); type: functional; details: time 1 weeks
Steryl-sulfatase = biological target: T1, Steryl-sulfatase (Homo sapiens, UniProt P08842); experiment: Inhibition of human placental STS using [3H]E1S as substrate incubated for 3 hrs by radioisotope enzymatic assay; type: tissue-based, Placenta
T1 sequence (P08842 whole entry): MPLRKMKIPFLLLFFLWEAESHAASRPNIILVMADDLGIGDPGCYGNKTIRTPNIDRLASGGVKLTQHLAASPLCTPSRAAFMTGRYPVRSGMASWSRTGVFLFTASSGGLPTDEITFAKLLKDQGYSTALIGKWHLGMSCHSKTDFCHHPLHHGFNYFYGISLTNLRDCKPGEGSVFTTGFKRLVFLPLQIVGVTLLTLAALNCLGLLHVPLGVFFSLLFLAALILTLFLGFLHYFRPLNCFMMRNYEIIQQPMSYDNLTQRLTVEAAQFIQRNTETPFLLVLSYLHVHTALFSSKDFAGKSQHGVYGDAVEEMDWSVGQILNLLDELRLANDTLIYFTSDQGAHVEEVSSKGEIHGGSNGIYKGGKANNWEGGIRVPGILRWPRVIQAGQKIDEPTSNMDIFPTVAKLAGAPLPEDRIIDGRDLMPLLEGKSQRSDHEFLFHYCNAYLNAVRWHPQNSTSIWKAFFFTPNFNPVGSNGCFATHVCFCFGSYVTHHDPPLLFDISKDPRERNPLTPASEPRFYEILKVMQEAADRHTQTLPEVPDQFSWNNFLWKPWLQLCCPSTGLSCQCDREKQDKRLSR
Method in brief: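 Purified placental STS, 5 U (1 U hydrolyses 100 μM NPS in 1 h at 37 °C), incubated with [3H]E1S (3 nM, 4 × 10⁴ Bq) and inhibitor in 20 mM Tris-HCl pH 7.4 for 3 h at 37 °C. The hydrolysis product was extracted into toluene and counted. Results are expressed as residual STS activity (%) from triplicate runs.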

For `NS(=O)(=O)Oc1ccc(-c2cn(-c3cc(F)cc(F)c3)nn2)cc1`, the Activity [1] was “Non-Toxic”, the inhibition (Mus musculus) was “Active” and the Activity [2] was “Non-Toxic”. For the same compound, the Activity [3] was “Non-Toxic”, the Activity [4] was “Toxic” and the Activity [5] was “Non-Toxic”. The Activity [6] was “Non-Toxic”, the Activity [7] was “Non-Toxic” and the Activity [8] was “Non-Toxic”. The Activity [9] was “Non-Toxic”, the Activity [10] was “Non-Toxic” and the Activity [11] was “Non-Toxic”. For the same compound, the MTD at 168 h [12] was 50 mg/kg, the Activity [13] was 4.5% and the Activity [14] was “Toxic”. For the same compound, the Activity [15] was “Toxic”, the Activity [16] was “Toxic” and the Activity [17] was “Toxic”. The Activity [18] was “Toxic”, the Activity [19] was “Toxic” and the Activity [20] was “Toxic”. For the same compound, the Activity [21] was “Non-Toxic”, the Activity [22] was “Non-Toxic” and the Activity [23] was “Toxic”. The Activity [24] was 1.3%, the Activity [25] was 10.1% and the IC50 (Steryl-sulfatase) was 36.8 nM.
